The labels stand for the following.
B1: tRNA (parent)
chain: GUUCCGUUGGCGUAAUGGUAACGCGUCUCCCUCCUAAGGAGAAGACUGCGGGUUCGAGUCCCGUACGGAACG

Variants at the floor of the assay were thinned out. Where only a bound is given, the exact number is not on record here.

In the data set the parent is B1. Briefly: yeast fitness relative to wild type (ratio to wild type); higher = fitter; tRNA-Arg(CCU), competitive growth, 37 C, YPD. The gist of the method: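 Gene amplicons from the start population and from each of six end populations were read by 100-nucleotide paired-end sequencing. Those end populations came from pooled Saccharomyces cerevisiae strains carrying tRNA-Arg(CCU) gene variants at the native locus, competed in YPD at 37°C for 24 hours. Fitness relative to wild type was worked out from changes in genotype frequencies. Genotypes needed ≥ 100 starting reads, and estimates < 0.5 were set to 0.5.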
On to C49A U53C C62G, for which the yeast fitness came out at 0.598.

Take C49G U53A C66U: the yeast fitness was not above 0.5.

Turning to C49U U54G, the yeast fitness amounted to 0.562.

With G48C A69U, the yeast fitness was found to be 0.95.

As to C46G C61G A65C, the yeast fitness was found to be 0.574.

In the case of U47G C62G G68A, the yeast fitness is 0.525.

As to C49A G52A C61U, the yeast fitness was not above 0.5.

On to C49G C55G C61G, for which the yeast fitness came out at 0.558.

With C46U A70C, the yeast fitness came out at 0.976.

Take G48A G56A A65G: the yeast fitness turned out to be 0.718.

On to C46U A57C U64C, for which the yeast fitness is not above 0.5.

On to U47C C49A A65G, for which the yeast fitness was not above 0.5.

For G48A A57U, the yeast fitness worked out at 0.649.

Regarding C49G G58A, the yeast fitness came out at 0.844.

C49G C55A C60U C66A: the yeast fitness was not above 0.5.

With C49G G56C, the yeast fitness was found to be 0.641.

In the case of C46U C49A C60A A70C, the yeast fitness was not above 0.5.

As to G48A U54A, the yeast fitness was found to be 0.692.

For the variant C49G G56A A69C, the yeast fitness is 0.73.

G48A A65G: the yeast fitness worked out at 0.981.

Take C49U U59C: the yeast fitness came to 0.91.

In the case of C49U U59C C62G, the yeast fitness turned out to be 0.503.

Consider U47C A57G A65U C66A A69C, for which the yeast fitness was not above 0.5.

C46G C49U A65U A69C: the yeast fitness was not above 0.5.

Turning to G48A U54C C66U, the yeast fitness was not above 0.5.

With C49U C61U, the yeast fitness amounted to 0.814.

As for C49U C61A, the yeast fitness turned out to be 0.57.

Consider C49A G67C, for which the yeast fitness came out at 0.825.

On to C49U C62G, for which the yeast fitness was determined as 0.704.

Consider C46A U59G, for which the yeast fitness turned out to be 1.06.

C46A U59C: the yeast fitness worked out at 0.898.

Turning to C46G U54A C62U, the yeast fitness was not above 0.5.

On to G48A C62U A70U, for which the yeast fitness stood at 0.824.

Regarding G48A C60U A70U, the yeast fitness was 0.71.

With U47C C49A G51A C55A C60A, the yeast fitness is not above 0.5.

As to G48C G63C, the yeast fitness came out at 0.705.

Turning to C49G G50C A65U, the yeast fitness came out at 0.544.

Consider C46A G63C, for which the yeast fitness was 0.995.

For the variant C49A U59A, the yeast fitness is 0.681.

With C49G A70U, the yeast fitness amounted to 0.872.

As to C49G A70G, the yeast fitness was 0.832.

Take C49G A70C: the yeast fitness turned out to be 0.845.

G48C A65C C66G: the yeast fitness came out at 0.557.

Turning to U47A C62A, the yeast fitness was 0.683.

Regarding U47A C62U, the yeast fitness stood at 0.842.

Regarding C46U C61A, the yeast fitness amounted to 0.83.

Regarding C46U C61U, the yeast fitness was found to be 0.956.

Take C46G C49A G68C A69G: the yeast fitness is not above 0.5.

For C46G C49A U54C G58C, the yeast fitness was not above 0.5.

With C49G G67A, the yeast fitness is 0.908.

Turning to C49G G67U, the yeast fitness stood at 0.695.

As to U47C A57U, the yeast fitness worked out at 0.623.

Take C46G G48C U64G: the yeast fitness is not above 0.5.

As for G48C C61G A65U, the yeast fitness was not above 0.5.

On to C49U U54C A70C, for which the yeast fitness came out at 0.617.

On to U47G A57U C60A, for which the yeast fitness was found to be 0.555.

With C49U A57U U59C, the yeast fitness was 0.536.

As for C46A U47G C49A G52A G58C U64G A65G, the yeast fitness is not above 0.5.

On to C49A C61U C62A G67C, for which the yeast fitness is not above 0.5.

For the variant G48C G51C A69U, the yeast fitness is not above 0.5.

Regarding C46U C61A G67A, the yeast fitness stood at 0.568.

Take U47C U54C: the yeast fitness worked out at 0.843.

With C49G U59G, the yeast fitness worked out at 0.635.

Take U47G U54C: the yeast fitness stood at 0.504.

As to U47A U54C, the yeast fitness amounted to 0.811.

Turning to G48A G56C, the yeast fitness turned out to be 0.618.

G48A C60G: the yeast fitness is 0.583.

As for C49A U64G A69C, the yeast fitness came to 0.592.

On to C46G A65C, for which the yeast fitness came to 0.97.

Consider C46G A65U, for which the yeast fitness worked out at 0.992.

In the case of C46G A65G, the yeast fitness was 0.897.

As for C46G C55G, the yeast fitness was determined as 0.722.

Take G48A G68C: the yeast fitness is 0.985.

With G48A U54C A69C, the yeast fitness was determined as 0.686.

In the case of U47G A65C, the yeast fitness is 0.672.

As for G48A U64G, the yeast fitness was determined as 1.

As to C49G C62A, the yeast fitness is 0.845.

Consider G48C C55A C61U, for which the yeast fitness was not above 0.5.

For G48C G50A G67A, the yeast fitness was not above 0.5.

Turning to C49U G63A, the yeast fitness amounted to 0.908.

For the variant C49U G63C, the yeast fitness was 0.703.

Regarding C49U C61G A69C, the yeast fitness is 0.559.

For G48A C66A G68U A70C, the yeast fitness is not above 0.5.

In the case of C46U G50C C55A G63A C66U, the yeast fitness is not above 0.5.

Regarding C46U C55A, the yeast fitness came to 0.587.

As to C49G U53C C60A, the yeast fitness was not above 0.5.

As for C46G C55G A69G, the yeast fitness is not above 0.5.

Consider C49A G56C G58C, for which the yeast fitness is not above 0.5.

With G50A A57C, the yeast fitness was determined as 0.611.

C49U C61U A70G: the yeast fitness turned out to be 0.831.

Turning to C49U U59G C60U, the yeast fitness is not above 0.5.

Regarding C49A A69U, the yeast fitness amounted to 0.681.

Turning to C49A A69C, the yeast fitness amounted to 0.709.

For the variant C46U U54C G58C G67A, the yeast fitness is not above 0.5.

C49G U64G A65G A70U: the yeast fitness stood at 0.683.

For C46U U54C A69C, the yeast fitness is 0.778.

Turning to C46U C49A A65U, the yeast fitness was found to be 0.554.

Consider G48C G52C A57C G58A, for which the yeast fitness was not above 0.5.

In the case of C49U G58C C62G A69C, the yeast fitness was determined as 0.559.

Take U47C U59G: the yeast fitness worked out at 0.936.

Consider G50A A70C, for which the yeast fitness stood at 0.823.

Regarding C46U G48A C55U U59A, the yeast fitness is not above 0.5.

As to U47G C62U, the yeast fitness was 0.633.

For the variant U47C G58U G63A A65U, the yeast fitness was not above 0.5.

Regarding U47G G50A C55A G56A, the yeast fitness came to 0.533.

Consider C49G A69U, for which the yeast fitness was 0.955.

Regarding C49G A69C, the yeast fitness was 0.766.

On to G48A G50A, for which the yeast fitness came out at 0.973.

As for C46G G63C G67A A70G, the yeast fitness is not above 0.5.

As for G48A G52C A57C C62A, the yeast fitness was not above 0.5.

C49G U64C: the yeast fitness amounted to 0.972.

For U47C U64C, the yeast fitness is 0.926.

In the case of U47C G51A, the yeast fitness is 0.906.

With C49U G51C A69C, the yeast fitness was not above 0.5.

As for C49G G56C G67C, the yeast fitness is not above 0.5.

As to C46A U47A, the yeast fitness was 1.04.

Consider C46A C49U, for which the yeast fitness worked out at 0.958.

Regarding C49U A65U A69U, the yeast fitness came to 0.861.

Regarding C46U U54C G56A, the yeast fitness came to 0.642.

As to G48C C62U, the yeast fitness came out at 0.899.

Consider C46G C49A G67A, for which the yeast fitness is 0.606.

As for C46G C49A G67C, the yeast fitness was not above 0.5.

As for U47C G68C, the yeast fitness was 0.742.

Turning to U47C G68U, the yeast fitness was 1.1.

As for C46U G58C C60A, the yeast fitness stood at 0.637.

On to C49U A70G, for which the yeast fitness amounted to 1.07.

Turning to G48A C49A, the yeast fitness amounted to 0.969.

Regarding G48A C66U, the yeast fitness was 0.97.

Consider C46G C62G A69G, for which the yeast fitness came out at 0.733.

On to G48A G68U A69C, for which the yeast fitness amounted to 0.524.

With C49U G68U, the yeast fitness was found to be 0.976.

For the variant C49U G68A, the yeast fitness was 0.85.

On to C49G G56C A70C, for which the yeast fitness is not above 0.5.

Regarding C46U G56C A69U, the yeast fitness was 0.54.

In the case of C46U C61U G67A, the yeast fitness is 0.535.

With U47G C60A, the yeast fitness is not above 0.5.

Regarding C49A C61U, the yeast fitness was 0.607.

Turning to C49A C61G, the yeast fitness came out at 0.541.

U47C G63A: the yeast fitness is 0.949.

For C46A C62U, the yeast fitness was 1.02.

For the variant C46U G52A U59C, the yeast fitness was determined as 0.631.

In the case of C49U A57U, the yeast fitness came to 0.632.

Consider G48C C62G A65U, for which the yeast fitness is not above 0.5.

On to C46A G63A G67A, for which the yeast fitness is 0.552.

In the case of U47C G67C, the yeast fitness was determined as 0.886.

On to U47C G67U, for which the yeast fitness was 0.86.

Consider C49G U59A G63A, for which the yeast fitness turned out to be 0.564.

For the variant G48C G56A A70U, the yeast fitness came out at 0.918.

For the variant C46U A69U A70G, the yeast fitness is 0.761.

In the case of G48A C55U A57G G68C, the yeast fitness is not above 0.5.

On to U47A A70G, for which the yeast fitness came to 0.921.

For the variant U47A A70U, the yeast fitness was 1.06.

As to C46U G50A G56C C62A C66U, the yeast fitness was 0.582.

In the case of C46G U59C G68C, the yeast fitness is not above 0.5.

Take U47G U59A: the yeast fitness amounted to 0.543.

Turning to C49G G68C A70C, the yeast fitness was determined as 0.623.

Consider C49G A57C G67U, for which the yeast fitness came to 0.576.

As for C49U C60A A70G, the yeast fitness amounted to 0.546.

For C46A C55A A65C, the yeast fitness was found to be 0.533.

With U47C A57G C62U, the yeast fitness was not above 0.5.

On to C49U G52A, for which the yeast fitness amounted to 0.748.

Regarding G48C A70U, the yeast fitness was found to be 1.

For the variant U47C A65C, the yeast fitness was found to be 1.04.

For the variant C46A G52A, the yeast fitness was 0.816.

For the variant G48C G56A, the yeast fitness came to 0.905.

Regarding C49G C60U, the yeast fitness is 0.692.

As to G48A G52C U54C, the yeast fitness was 0.542.
